Laboratory results as given in ChEMBL document CHEMBL1125638, “Design and conformational analysis of several highly potent bradykinin receptor antagonists” (J Med Chem, 1991).

Key:
[1] = Displacement of [3H]bradykinin from bradykinin receptor in guinea pig ileal membrane; assay type: cell membranes, Cavia porcellus
SV-T2 = experiment: Binding affinity for bradykinin receptor of SV-T2 fibroblasts; assay type: functional, cell-based; conditions: Mus musculus, read-out: pA2 (converted)
Summary of the method: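 Functional antagonism measured as pA2 against bradykinin-stimulated prostaglandin synthesis in SV-T2 fibroblasts, which express only B2 bradykinin receptors. Agonist activity was also checked in the same cells at concentrations up to 10 µM.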

[2] = Displacement of [3H]bradykinin from bradykinin receptor of guinea pig ileal membrane; Inactive; parameters: species or system Cavia porcellus

| Compound | Ki [1] [nM] | Kb (SV-T2) [nM] | Ki [2] |
| --- | --- | --- | --- |
| NC(N)=NCCC[C@@H](N)C(=O)N[C@@H](CCCN=C(N)N)C(=O)N1CCC[C@H]1C(=O)N1C[C@@H](O)C[C@H]1C(=O)NCC(=O)N[C@@H](Cc1cccs1)C(=O)N[C@@H](CO)C(=O)N1Cc2ccccc2C[C@@H]1C(=O)N1Cc2ccccc2C[C@H]1C(=O)N[C@@H](CCCN=C(N)N)C(=O)O | 0.381 | 0.794 |  |
| NC(N)=NCCC[C@@H](N)C(=O)N[C@@H](CCCN=C(N)N)C(=O)N1CCC[C@H]1C(=O)N1C[C@@H](O)C[C@H]1C(=O)NCC(=O)N[C@@H](Cc1cccs1)C(=O)N[C@@H](CO)C(=O)N1Cc2ccccc2C[C@@H]1C(=O)N1Cc2ccccc2C[C@@H]1C(=O)N[C@@H](CCCN=C(N)N)C(=O)O | 571 | 2510 |  |
| NC(N)=NCCC[C@@H](N)C(=O)N[C@@H](CCCN=C(N)N)C(=O)N1CCC[C@H]1C(=O)N1C[C@@H](O)C[C@H]1C(=O)NCC(=O)N[C@@H](Cc1cccs1)C(=O)N[C@@H](CO)C(=O)N1Cc2ccccc2C[C@@H]1C(=O)N1C2CCCC2C[C@H]1C(=O)N[C@@H](CCCN=C(N)N)C(=O)O (stereo partly specified) | 0.176 | 0.398 |  |
| NC(N)=NCCC[C@@H](N)C(=O)N[C@@H](CCCN=C(N)N)C(=O)N1CCC[C@H]1C(=O)N1C[C@@H](O)C[C@H]1C(=O)NCC(=O)N[C@@H](Cc1cccs1)C(=O)N[C@H]1CSSC[C@@H](C(=O)O)NC(=O)[C@H](CCCN=C(N)N)NC(=O)[C@H](Cc2ccccc2)NC(=O)[C@H]2Cc3ccccc3CN2C1=O |  |  | Not Active |
| NC(N)=NCCC[C@@H](N)C(=O)N[C@@H](CCCN=C(N)N)C(=O)N1CCC[C@H]1C(=O)N1C[C@@H](O)C[C@H]1C(=O)NCC(=O)N[C@@H](Cc1cccs1)C(=O)N[C@H]1CSSC[C@@H](C(=O)N[C@@H](CCCN=C(N)N)C(=O)O)NC(=O)[C@H](Cc2ccccc2)NC(=O)[C@@H](Cc2ccccc2)NC1=O | 876 | 3980 |  |
| NC(N)=NCCC[C@@H](N)C(=O)N[C@@H](CCCN=C(N)N)C(=O)N1CCC[C@H]1C(=O)N1C[C@H](O)C[C@H]1C(=O)NCC(=O)N[C@@H](Cc1ccccc1)C(=O)N[C@@H](CO)C(=O)N[C@H](Cc1ccccc1)C(=O)N[C@@H](Cc1ccccc1)C(=O)N[C@@H](CCCN=C(N)N)C(=O)O | 26.8 | 6.31 |  |
